Source: article PMC4797071 (ACS chemical neuroscience, 2015)

Assays:
Aβ(1–40) [1] = molecular target: T1, Aβ(1–40) (Homo sapiens, UniProt P05067); assay: Aβ aggregate growth kinetics by dynamic light scattering; format: biochemical; conditions: method not specified
Procedure, shortened: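 Aβ(1–40) relyophilized from 50% ACN and stored as a urea/glycine stock; thawed, sonicated 2 min and diluted into PBSA. 140 µM Aβ alone or with 14 µM peptide, 0.45 µm filtered into a cuvette held at 37 °C. 488 nm laser; intensity at 90° recorded over 10 h and normalized to total mass concentration; z-averaged hydrodynamic diameter from the autocorrelation function by cumulants.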

[2] = tested on: primary cortical neuronal cells; assay: Aβ induced toxicity, MTS assay with primary neuronal cultures; format: cell-based, mice; conditions: for protection from Aβ toxicity at 10 µM peptide: 10 µM Aβ(1–42), MTS, Aβ alone ~35% cell viability
Procedure, shortened: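 Cortical neurons from E15.5 mouse embryos, matured in neurobasal medium. Aβ(1–42) at 1 mg/mL in PBS, diluted to 10 µM with or without test peptide or mutant TTR at varying doses. Added at 6 DIV alongside vehicle and controls. At 8 DIV, MTS reagent for 2–3 h, absorbance 490 nm. Significance versus vehicle and versus Aβ set at p < 0.05.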

[3] = Peptide self-assembly by photoinduced cross-linking; format: physicochemical; conditions: peptide 36 µM, not cross-linked, boiled, denaturing gel, silver staining
Procedure, shortened: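 Peptides at 36 µM in PBSA, 1 h at 37 °C, then photo-cross-linked (PICUP) and heated 95 °C for 5 min. Non-cross-linked samples boiled for comparison. Separated on 10–20% Tris-Tricine gel; silver stained.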

[4] = Peptide self-association by light scattering; format: physicochemical; conditions: peptide alone 80 µM, 37 °C, after 1 h of incubation; data not shown
Aβ(1–40) [5] = molecular target: T1, Aβ(1–40); assay: Thioflavin T; format: biochemical; conditions: 28 µM Aβ, 2.8 µM peptide or protein, 37 °C, 1, 5, 24, 48 h
Procedure, shortened: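 Aβ(1–40) urea/glycine stock diluted into PBSA; 28 µM alone or with 2.8 µM peptide or mutant TTR, incubated at 37 °C. At 1, 5, 24 and 48 h, aliquots diluted 14-fold into 10 µM ThT in PBSA. Excitation 440 nm, emission 460–500 nm; intensity at 480 nm used. Three serial spectra averaged, ThT-in-PBSA background subtracted; some samples from two independent experiments.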

T1 sequence (P05067 672-711 limits assumed): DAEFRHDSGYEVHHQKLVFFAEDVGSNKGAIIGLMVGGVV

| Substance | effect on Aβ aggregation (summary statement) (Aβ(1–40) [1]) | inhibition of Aβ toxicity (summary statement) ([2]; summary, concentration not given) | bands in the absence of cross-linker [3] | light scattered above background (self-association) [4] | effect on ThT fluorescence increase up to 48 h (Aβ(1–40) [5]) | protection from Aβ toxicity at 10 µM peptide [2] |
| --- | --- | --- | --- | --- | --- | --- |
| SKV^DPPTIAALLSPYSYSQ [LG2] | nor did they affect Aβ aggregation | nor did they affect Aβ aggregation or inhibit Aβ toxicity |  |  |  |  |
| SKVVT^DPPRYTIAALLSPYSYSQ [LG3] |  |  | ~ 5 kDa | did not scatter light above background | at most a minor inhibitory effect | no protective effect |
| SKV^DPPTIAALLSPYSYSQ (head to tail) [CG2] |  |  |  |  |  | no protective effect |
